Activity calls are given as the source filed them. The rule behind the calls is not given here.
How the values were obtained:
[1] = molecular target: T1, Signal transducer and activator of transcription 3 (Homo sapiens, UniProt P40763); assay: Inhibition of STAT3 in human MDA-MB-468 cells assessed as downregulation of c-Myc protein expression at 1.25 to 5 uM incubated for 24 hrs by western blot analysis; type: cell-based; conditions: dose 1.25-5 µM
Summary of the method: (§1)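 Cells were treated for 24 h, then lysed in hot 2% SDS with boiling, and protein was quantified by BCA. Lysates were run on SDS-PAGE, transferred to nitrocellulose and blocked with 3% milk in TBST. Membranes were probed overnight at 4 °C with 1:1000 antibodies to pSTAT3 Tyr705, pSTAT3 Ser727, STAT3, c-Myc, MCL-1, β-actin and GAPDH. Detection used HRP secondaries and ECL.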

[2] = molecular target: T1, Signal transducer and activator of transcription 3; assay: Inhibition of STAT3 in human HEL cells expressing JAK2 V617F mutant cells assessed as downregulation of c-Myc protein expression at 1.25 to 5 uM incubated for 24 hrs by western blot analysis; type: cell-based; conditions: dose 1.25-5 µM; summary of the method: as §1
[3] = molecular target: T1, Signal transducer and activator of transcription 3; assay: Inhibition of IL-6 induced STAT3 transcriptional activity in human HepG2 cells incubated for 1 hr followed by stimulation with IL-6 for 5.5 hrs by luciferase reporter gene assay; type: cell-based
Summary of the method: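 STAT3-dependent luciferase reporter assay in HepG2 cells with IL-6 stimulation; IC50 given as mean ± SD of at least three independent experiments.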

MDA-MB-468 [4] = assay: Effect on STAT3 expression in human MDA-MB-468 cells at 1.25 to 5 uM measured after 24 hrs by Western blot analysis; type: functional, cell-based; conditions: dose 1.25-5 µM; summary of the method: as §1
MDA-MB-453 = assay: Antiproliferative activity against human MDA-MB-453 cells expressing low levels of STAT3 assessed as inhibition of cell growth incubated for 72 hrs by MTT assay; type: functional, cell-based; conditions: MDA-MB-453, 72 h
Summary of the method: (§2)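 MTT proliferation assay on MCF-7 and MDA-MB-453 cells; IC50 given as mean ± SD of at least two independent experiments.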

HEL [5] = assay: Effect on STAT3 expression in human HEL cells expressing JAK2 V617F mutant at 1.25 to 5 uM measured after 24 hrs by Western blot analysis; type: functional, cell-based; conditions: dose 1.25-5 µM; summary of the method: as §1
[6] = molecular target: T1, Signal transducer and activator of transcription 3; assay: Displacement of 5'-FAM-GpYLPQTV-NH2 from His-tagged STAT3-SH2 domain (127 to 722 residues) (unknown origin) assessed as binding rate at 50 uM […] by fluorescence polarization assay; conditions: time 90.0 min
HEL [7] = assay: Induction of cell cycle arrest in human HEL cells expressing JAK2 V617F mutant cells assessed as increase in accumulation at G2/M phase after 48 hrs by PI/RNase staining based flow cytometry; type: functional; conditions: dose 1.25-5 µM
Summary of the method: (§3)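 Cells were seeded overnight, then exposed to DMSO or increasing compound concentrations for 48 h. They were fixed in ice-cold 80% ethanol overnight, stained with PI containing RNase for 30 min at 37 °C, and analysed by flow cytometry.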

HEL [8] = assay: Induction of apoptosis in human HEL cells expressing JAK2 V617F mutant cells at 1.25 to 5 uM measured after 48 hrs by AnnexinV-FITC/PI staining based flow cytometry analysis; type: functional, cell-based; conditions: dose 1.25-5 µM
Summary of the method: (§4)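 Cells were seeded overnight, then exposed to DMSO or compound for 48 h. They were washed twice in PBS and resuspended in binding buffer with Annexin V-FITC and propidium iodide. After 15 min at room temperature in the dark, cells were analysed by flow cytometry; data are representative of three independent experiments.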

MCF7 = assay: Antiproliferative activity against human MCF7 cells expressing low levels of STAT3 assessed as inhibition of cell growth incubated for 72 hrs by MTT assay; type: functional, cell-based; conditions: MCF7, 72 h; summary of the method: as §2
[9] = molecular target: Insulin-like growth factor 1 receptor (Homo sapiens) (UniProt P08069); assay: Inhibition of IGF1R (unknown origin) at 1 uM by ELISA
[10] = molecular target: T1, Signal transducer and activator of transcription 3; assay: Inhibition of STAT3 phosphorylation at Tyr705 residue in human MDA-MB-468 cells measured after 24 hrs by Western blot analysis; type: cell-based; conditions: dose 1.25-5 µM; summary of the method: as §1
HEL [11] = assay: Induction of cell cycle arrest in human HEL cells expressing JAK2 V617F mutant cells assessed as decrease in accumulation at G1 phase after 48 hrs by PI/RNase staining based flow cytometry; type: functional; conditions: dose 1.25-5 µM; summary of the method: as §3
MDA-MB-468 [12] = assay: Induction of cell cycle arrest in human MDA-MB-468 cells assessed as decrease in accumulation at G1 phase after 48 hrs by PI/RNase staining based flow cytometry; type: functional; conditions: dose 1.25-5 µM; summary of the method: as §3
[13] = molecular target: Receptor tyrosine-protein kinase erbB-4 (Homo sapiens) (UniProt Q15303); assay: Inhibition of ERBB4 (unknown origin) at 1 uM by ELISA
[14] = molecular target: T1, Signal transducer and activator of transcription 3; assay: Inhibition of STAT3 in human MDA-MB-468 cells assessed as downregulation of MCL-1 protein expression at 1.25 to 5 uM incubated for 24 hrs by western blot analysis; type: cell-based; conditions: dose 1.25-5 µM; summary of the method: as §1
[15] = molecular target: T1, Signal transducer and activator of transcription 3; assay: Displacement of 5'-FAM-GpYLPQTV-NH2 from His-tagged STAT3-SH2 domain (127 to 722 residues) (unknown origin) assessed as binding rate at 20 uM […] by fluorescence polarization assay; conditions: time 90.0 min
[16] = molecular target: Platelet-derived growth factor receptor beta (Homo sapiens) (UniProt P09619); assay: Inhibition of PDGFRbeta (unknown origin) at 1 uM by ELISA
HEL [17] = assay: Antiproliferative activity against human HEL cells harboring JAK2 V617F mutant assessed as inhibition of cell growth incubated for 72 hrs by MTT assay; type: functional, cell-based
Summary of the method: (§5)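 MTT proliferation assay; MDA-MB-468 grown in DMEM/F-12 and HEL in high-glucose DMEM, each with 10% FBS and penicillin/streptomycin, at 37 °C under 5% CO₂. IC50 given as mean ± SD of at least three independent experiments.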

MDA-MB-468 [18] = assay: Induction of cell cycle arrest in human MDA-MB-468 cells assessed as increase in accumulation at G2/M phase after 48 hrs by PI/RNase staining based flow cytometry; type: functional; conditions: dose 1.25-5 µM; summary of the method: as §3
[19] = molecular target: T1, Signal transducer and activator of transcription 3; assay: Displacement of 5'-FAM-GpYLPQTV-NH2 from His-tagged STAT3-SH2 domain (127 to 722 residues) (unknown origin) assessed as binding rate at 100 uM […] by fluorescence polarization assay; conditions: time 90.0 min
[20] = molecular target: T1, Signal transducer and activator of transcription 3; assay: Inhibition of STAT3 phosphorylation at Tyr705 residue in human HEL cells expressing JAK2 V617F mutant measured after 24 hrs by Western blot analysis; type: cell-based; conditions: dose 1.25-5 µM; summary of the method: as §1
[21] = molecular target: T1, Signal transducer and activator of transcription 3; assay: Binding affinity to His-tagged STAT3-SH2 domain (127 to 722 residues) (unknown origin) by surface plasmon resonance analysis
Summary of the method: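 SPR on a Biacore T200 with STAT3 SH2 domain. Analytes were run as concentration series, and KD was taken as the equilibrium constant.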

[22] = molecular target: Receptor tyrosine-protein kinase erbB-2 (Homo sapiens) (UniProt P04626); assay: Inhibition of ERBB2 (unknown origin) at 1 uM by ELISA
MDA-MB-468 [23] = assay: Antiproliferative activity against human MDA-MB-468 cells overexpressing STAT3 assessed as inhibition of cell growth incubated for 72 hrs by MTT assay; type: functional, cell-based; conditions: MDA-MB-468, 72 h; summary of the method: as §5
MDA-MB-468 [24] = assay: Induction of apoptosis in human MDA-MB-468 cells at 1.25 to 5 uM measured after 48 hrs by AnnexinV-FITC/PI staining based flow cytometry analysis; type: functional, cell-based; conditions: dose 1.25-5 µM; summary of the method: as §4
[25] = molecular target: Vascular endothelial growth factor receptor 1 (Homo sapiens) (UniProt P17948); assay: Inhibition of VEGFR1 (unknown origin) at 1 uM by ELISA
[26] = molecular target: T1, Signal transducer and activator of transcription 3; assay: Inhibition of STAT3 phosphorylation at Ser727 residue in human MDA-MB-468 cells measured after 24 hrs by Western blot analysis; type: cell-based; conditions: dose 1.25-5 µM; summary of the method: as §1
[27] = molecular target: T1, Signal transducer and activator of transcription 3; assay: Inhibition of STAT3 in human HEL cells expressing JAK2 V617F mutant cells assessed as downregulation of MCL-1 protein expression at 1.25 to 5 uM incubated for 24 hrs by western blot analysis; type: cell-based; conditions: dose 1.25-5 µM; summary of the method: as §1
[28] = molecular target: T1, Signal transducer and activator of transcription 3; assay: Inhibition of STAT3 phosphorylation at Ser727 residue in human HEL cells expressing JAK2 V617F mutant measured after 24 hrs by Western blot analysis; type: cell-based; conditions: dose 1.25-5 µM; summary of the method: as §1

T1 sequence (P40763 whole entry): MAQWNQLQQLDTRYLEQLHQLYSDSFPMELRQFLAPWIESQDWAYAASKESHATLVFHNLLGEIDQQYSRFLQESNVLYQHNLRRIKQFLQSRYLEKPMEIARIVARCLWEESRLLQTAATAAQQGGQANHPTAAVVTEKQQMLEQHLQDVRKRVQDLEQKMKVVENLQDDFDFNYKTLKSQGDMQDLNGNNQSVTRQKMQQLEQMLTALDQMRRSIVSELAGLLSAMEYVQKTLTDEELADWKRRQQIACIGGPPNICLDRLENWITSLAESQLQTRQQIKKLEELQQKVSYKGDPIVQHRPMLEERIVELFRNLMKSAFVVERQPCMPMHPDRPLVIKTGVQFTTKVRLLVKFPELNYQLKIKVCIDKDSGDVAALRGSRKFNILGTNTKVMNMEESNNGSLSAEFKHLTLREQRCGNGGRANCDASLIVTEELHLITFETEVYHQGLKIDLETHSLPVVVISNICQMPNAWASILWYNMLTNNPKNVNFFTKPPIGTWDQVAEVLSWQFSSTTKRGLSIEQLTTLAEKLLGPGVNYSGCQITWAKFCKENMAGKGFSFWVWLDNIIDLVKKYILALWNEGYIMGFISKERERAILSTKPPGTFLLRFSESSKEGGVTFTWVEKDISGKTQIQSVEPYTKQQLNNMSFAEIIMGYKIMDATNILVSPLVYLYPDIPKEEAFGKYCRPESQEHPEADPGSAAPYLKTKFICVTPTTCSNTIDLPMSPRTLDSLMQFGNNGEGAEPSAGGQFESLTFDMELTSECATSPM
Insulin-like growth factor 1 receptor (Homo sapiens), sequence (P08069 31-736 limits assumed): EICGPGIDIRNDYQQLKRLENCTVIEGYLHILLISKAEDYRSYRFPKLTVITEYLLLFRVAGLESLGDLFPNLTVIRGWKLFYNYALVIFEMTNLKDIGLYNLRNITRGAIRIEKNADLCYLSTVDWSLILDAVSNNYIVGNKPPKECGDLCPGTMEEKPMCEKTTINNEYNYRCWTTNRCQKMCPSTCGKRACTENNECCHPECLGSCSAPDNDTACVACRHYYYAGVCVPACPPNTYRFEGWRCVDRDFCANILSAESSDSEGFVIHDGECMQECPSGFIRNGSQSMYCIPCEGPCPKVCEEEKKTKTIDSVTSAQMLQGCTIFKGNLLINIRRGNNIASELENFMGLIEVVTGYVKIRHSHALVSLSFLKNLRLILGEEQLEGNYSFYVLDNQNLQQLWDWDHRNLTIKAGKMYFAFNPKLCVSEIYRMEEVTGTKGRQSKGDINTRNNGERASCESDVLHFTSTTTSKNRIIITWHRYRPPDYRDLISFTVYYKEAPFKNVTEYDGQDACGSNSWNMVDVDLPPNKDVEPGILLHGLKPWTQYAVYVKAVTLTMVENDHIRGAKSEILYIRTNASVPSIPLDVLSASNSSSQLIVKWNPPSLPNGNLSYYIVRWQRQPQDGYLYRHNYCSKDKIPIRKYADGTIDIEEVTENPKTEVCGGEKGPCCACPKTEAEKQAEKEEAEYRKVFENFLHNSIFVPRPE
Insulin-like growth factor 1 receptor (Homo sapiens), sequence (P08069 741-1367 limits assumed): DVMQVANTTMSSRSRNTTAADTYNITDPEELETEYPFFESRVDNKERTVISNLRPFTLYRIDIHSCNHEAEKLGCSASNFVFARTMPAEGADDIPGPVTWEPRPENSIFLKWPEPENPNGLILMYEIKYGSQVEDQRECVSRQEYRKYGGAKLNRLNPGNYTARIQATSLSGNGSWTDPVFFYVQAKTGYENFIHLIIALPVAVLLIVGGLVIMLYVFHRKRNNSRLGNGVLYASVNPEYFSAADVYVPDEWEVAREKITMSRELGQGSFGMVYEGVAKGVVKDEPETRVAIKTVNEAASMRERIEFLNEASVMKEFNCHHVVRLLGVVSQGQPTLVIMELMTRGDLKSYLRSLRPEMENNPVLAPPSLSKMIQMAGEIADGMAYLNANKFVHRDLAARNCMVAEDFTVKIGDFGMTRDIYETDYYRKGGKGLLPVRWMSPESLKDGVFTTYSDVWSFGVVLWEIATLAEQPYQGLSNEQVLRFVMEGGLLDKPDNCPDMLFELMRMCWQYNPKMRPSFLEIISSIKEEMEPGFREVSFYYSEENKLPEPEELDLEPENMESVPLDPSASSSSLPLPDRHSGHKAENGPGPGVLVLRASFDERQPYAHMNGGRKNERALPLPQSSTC
Vascular endothelial growth factor receptor 1 (Homo sapiens), sequence (P17948 whole entry): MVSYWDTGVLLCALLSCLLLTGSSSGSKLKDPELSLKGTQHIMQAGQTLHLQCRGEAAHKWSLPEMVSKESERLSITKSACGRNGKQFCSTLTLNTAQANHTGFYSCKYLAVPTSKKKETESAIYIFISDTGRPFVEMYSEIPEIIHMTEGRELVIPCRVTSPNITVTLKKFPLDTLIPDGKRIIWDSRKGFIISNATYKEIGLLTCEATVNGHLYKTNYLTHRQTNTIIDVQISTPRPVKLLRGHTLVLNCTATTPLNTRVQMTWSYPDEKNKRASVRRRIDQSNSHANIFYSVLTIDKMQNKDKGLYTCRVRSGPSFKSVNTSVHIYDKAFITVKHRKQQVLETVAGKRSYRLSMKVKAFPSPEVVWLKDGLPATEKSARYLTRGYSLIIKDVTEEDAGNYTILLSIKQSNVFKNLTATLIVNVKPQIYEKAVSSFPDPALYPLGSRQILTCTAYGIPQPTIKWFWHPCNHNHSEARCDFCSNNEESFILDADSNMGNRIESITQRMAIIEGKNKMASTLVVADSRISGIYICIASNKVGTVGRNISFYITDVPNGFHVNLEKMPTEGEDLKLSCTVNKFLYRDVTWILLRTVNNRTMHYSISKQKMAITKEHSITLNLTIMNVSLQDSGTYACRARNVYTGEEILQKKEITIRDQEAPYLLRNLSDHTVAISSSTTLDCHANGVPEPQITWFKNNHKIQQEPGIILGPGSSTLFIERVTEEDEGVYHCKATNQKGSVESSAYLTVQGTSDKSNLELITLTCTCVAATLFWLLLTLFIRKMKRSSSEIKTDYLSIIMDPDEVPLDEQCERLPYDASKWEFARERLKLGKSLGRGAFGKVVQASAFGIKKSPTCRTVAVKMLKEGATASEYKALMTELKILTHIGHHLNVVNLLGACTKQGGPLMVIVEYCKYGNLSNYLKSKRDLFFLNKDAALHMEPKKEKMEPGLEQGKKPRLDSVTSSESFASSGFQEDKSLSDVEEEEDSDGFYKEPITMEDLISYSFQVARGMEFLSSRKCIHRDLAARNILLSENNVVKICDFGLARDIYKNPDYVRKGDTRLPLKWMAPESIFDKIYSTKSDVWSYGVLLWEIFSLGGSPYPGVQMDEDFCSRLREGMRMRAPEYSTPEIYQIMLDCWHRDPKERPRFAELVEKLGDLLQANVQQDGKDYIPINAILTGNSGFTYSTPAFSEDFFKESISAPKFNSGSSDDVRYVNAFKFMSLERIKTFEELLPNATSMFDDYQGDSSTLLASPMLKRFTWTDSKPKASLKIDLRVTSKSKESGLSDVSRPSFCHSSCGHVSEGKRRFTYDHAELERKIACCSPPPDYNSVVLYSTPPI
Platelet-derived growth factor receptor beta (Homo sapiens), sequence (P09619 whole entry): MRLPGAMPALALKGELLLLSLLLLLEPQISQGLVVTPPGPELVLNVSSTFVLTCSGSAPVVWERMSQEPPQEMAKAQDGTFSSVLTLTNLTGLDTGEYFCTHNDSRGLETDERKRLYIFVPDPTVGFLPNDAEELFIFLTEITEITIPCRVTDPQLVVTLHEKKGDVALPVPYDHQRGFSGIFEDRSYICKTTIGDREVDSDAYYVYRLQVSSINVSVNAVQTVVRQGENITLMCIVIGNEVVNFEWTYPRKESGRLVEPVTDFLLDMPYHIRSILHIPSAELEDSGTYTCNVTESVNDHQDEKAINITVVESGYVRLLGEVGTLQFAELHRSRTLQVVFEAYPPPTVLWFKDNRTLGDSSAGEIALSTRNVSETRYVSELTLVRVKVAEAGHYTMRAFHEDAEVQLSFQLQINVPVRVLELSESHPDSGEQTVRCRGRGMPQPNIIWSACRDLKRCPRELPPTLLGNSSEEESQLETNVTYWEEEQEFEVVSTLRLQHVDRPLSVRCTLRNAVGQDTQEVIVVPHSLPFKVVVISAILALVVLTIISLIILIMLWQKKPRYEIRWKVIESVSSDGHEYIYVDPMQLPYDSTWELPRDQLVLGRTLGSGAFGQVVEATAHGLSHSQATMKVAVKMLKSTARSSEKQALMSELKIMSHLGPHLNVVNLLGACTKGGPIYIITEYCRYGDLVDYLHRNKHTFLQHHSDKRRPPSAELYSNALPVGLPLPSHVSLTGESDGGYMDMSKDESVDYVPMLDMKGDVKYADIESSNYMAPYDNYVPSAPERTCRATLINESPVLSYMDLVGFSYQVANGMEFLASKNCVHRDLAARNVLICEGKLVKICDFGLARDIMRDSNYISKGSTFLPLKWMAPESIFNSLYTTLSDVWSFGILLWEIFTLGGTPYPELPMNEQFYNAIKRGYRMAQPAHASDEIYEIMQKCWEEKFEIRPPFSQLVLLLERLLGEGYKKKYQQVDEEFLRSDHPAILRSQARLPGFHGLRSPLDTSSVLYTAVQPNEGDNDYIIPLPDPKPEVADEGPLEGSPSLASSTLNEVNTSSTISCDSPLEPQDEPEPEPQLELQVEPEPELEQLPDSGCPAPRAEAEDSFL

SMILES | inhibition [1] | inhibition [2] | IC50 [3] | Activity (MDA-MB-468 [4]) | IC50 (MDA-MB-453) | Activity (HEL [5]) | Activity [6] | Activity (HEL [7]) | Activity (HEL [8]) | IC50 (MCF7) | inhibition [9] | inhibition [10] | Activity (HEL [11]) | Activity (MDA-MB-468 [12]) | inhibition [13] | inhibition [14] | Activity [15] | inhibition [16] | IC50 (HEL [17]) | Activity (MDA-MB-468 [18]) | further results
CCCC(C)Oc1ccc(C(=O)Nc2ccc3nc(SCC(=O)N[C@@H](C)c4ccccc4)sc3c2)c(OC)c1C (stereo not given in full) | Active | Active | 160 nM | inactive | > 20000 nM | inactive | < 10% | Dose-Dependent Effect | Active | > 20000 nM | 0% | Dose-Dependent Effect | Dose-Dependent Effect | Dose-Dependent Effect | 0% | Active | < 10% | 0% | 2410 nM | Dose-Dependent Effect | Activity [19]: < 10%; inhibition [20]: Dose-Dependent Effect; Kd [21]: 62.6 nM; inhibition [22]: 5.2%; IC50 (MDA-MB-468 [23]): 1040 nM; Activity (MDA-MB-468 [24]): Active; inhibition [25]: 0%; inhibition [26]: Dose-Dependent Effect; inhibition [27]: Active; inhibition [28]: Dose-Dependent Effect
CCCC(C)Oc1ccc(C(=O)Nc2ccc3nc(SCC(=O)N[C@@H](C)c4ccc(OC)cc4)sc3c2)c(OC)c1C (stereo not given in full) | Active | Active | 67 nM | inactive | > 20000 nM | inactive | < 10% | Dose-Dependent Effect | Active | > 20000 nM | 0% | Dose-Dependent Effect | Dose-Dependent Effect | Dose-Dependent Effect | 0% | Active | < 10% | 0% | 1110 nM | Dose-Dependent Effect | Activity [19]: < 10%; inhibition [20]: Dose-Dependent Effect; Kd [21]: 53 nM; inhibition [22]: 9.6%; IC50 (MDA-MB-468 [23]): 250 nM; Activity (MDA-MB-468 [24]): Active; inhibition [25]: 0%; inhibition [26]: Dose-Dependent Effect; inhibition [27]: Active; inhibition [28]: Dose-Dependent Effect

— ChEMBL document CHEMBL4813976, “Rational drug design of benzothiazole-based derivatives as potent signal transducer and activator of transcription 3 (STAT3) signaling pathway inhibitors” (Eur J Med Chem, 2021)
